The source made the active and inactive calls. The calls are words filed in the database; no cut-off is given here.
Columns and labels:
CHO = assay: Effect on cAMP level in wild-type CHO cells at 0.001 to 1 uM by alphascreen assay; format: functional, cell-based; settings: Cricetulus griseus
Method in brief: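 Compounds at 1 nM to 1 µM final concentrations. cAMP quantified with AlphaScreen kit. Four independent experiments, each in triplicate.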

Adenosine receptor A1 [1] = target: T1, Adenosine receptor A1 (Homo sapiens, UniProt P30542); assay: Displacement of [3H]DPCPX from human A1AR expressed in CHO cell membranes measured after 90 mins by scintillation counting method
T1 sequence (P30542 whole entry): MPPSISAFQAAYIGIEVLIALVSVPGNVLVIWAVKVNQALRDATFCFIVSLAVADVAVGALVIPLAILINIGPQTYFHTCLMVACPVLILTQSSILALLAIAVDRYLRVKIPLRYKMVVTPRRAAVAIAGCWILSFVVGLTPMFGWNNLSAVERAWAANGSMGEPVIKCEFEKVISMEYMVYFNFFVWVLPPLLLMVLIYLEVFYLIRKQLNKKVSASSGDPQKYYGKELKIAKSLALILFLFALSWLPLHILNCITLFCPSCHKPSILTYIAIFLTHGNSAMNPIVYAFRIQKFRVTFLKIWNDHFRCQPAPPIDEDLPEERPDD
Method in brief: (§1)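 Nonspecific binding with 1 µM DPCPX. GF/B filtration and scintillation counting. Ki by Cheng–Prusoff. Inhibition % at 1 µM. Four experiments in triplicate.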

Adenosine receptor A2a [2] = target: T2, Adenosine receptor A2a (Homo sapiens, UniProt P29274); assay: Displacement of [3H]ZM241385 from human A2AR expressed in CHO cell membranes measured after 60 mins by scintillation counting method
Method in brief: (§2)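 Nonspecific binding defined with 1 µM ZM241385. Filtered on GF/B, scintillation counted. Ki by Cheng–Prusoff. Percent inhibition at 1 µM. Four experiments in triplicate.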

Adenosine receptor A3 = target: T3, Adenosine receptor A3 (Homo sapiens, UniProt P0DMS8); assay: Displacement of [125I]ABMECA from human A3R expressed in CHO cell membranes measured after 120 mins by scintillation counting method
T3 sequence (P0DMS8 whole entry): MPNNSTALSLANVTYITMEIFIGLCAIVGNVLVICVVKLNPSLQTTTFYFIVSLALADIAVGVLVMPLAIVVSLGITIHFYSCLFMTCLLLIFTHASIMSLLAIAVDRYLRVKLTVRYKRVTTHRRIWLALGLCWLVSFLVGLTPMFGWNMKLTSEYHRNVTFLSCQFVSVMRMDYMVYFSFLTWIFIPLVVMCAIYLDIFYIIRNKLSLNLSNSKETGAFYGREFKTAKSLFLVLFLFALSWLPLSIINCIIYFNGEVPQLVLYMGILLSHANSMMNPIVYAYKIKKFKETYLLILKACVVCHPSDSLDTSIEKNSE
Method in brief: (§3)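 Nonspecific binding with 1 µM AB-MECA. GF/B filtration and counting. Ki via Cheng–Prusoff. Percent inhibition at 1 µM. Four experiments in triplicate.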

Adenosine receptor A2b = target: T4, Adenosine receptor A2b (Homo sapiens, UniProt P29275); assay: Agonist activity at human A2B expressed in CHO cells assessed as stimulation of cAMP production by alphascreen assay; format: functional, cell-based
T4 sequence (P29275 whole entry): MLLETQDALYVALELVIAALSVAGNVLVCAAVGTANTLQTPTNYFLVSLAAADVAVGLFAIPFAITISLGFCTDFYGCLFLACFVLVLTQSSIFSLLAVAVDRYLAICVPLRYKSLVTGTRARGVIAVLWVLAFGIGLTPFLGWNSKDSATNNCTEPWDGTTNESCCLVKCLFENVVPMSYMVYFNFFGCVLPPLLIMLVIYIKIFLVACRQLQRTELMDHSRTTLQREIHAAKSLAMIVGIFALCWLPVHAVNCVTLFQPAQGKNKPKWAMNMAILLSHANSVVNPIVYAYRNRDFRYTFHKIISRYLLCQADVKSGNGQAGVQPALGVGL
Method in brief: (§4)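 Compounds tested alone at final 1 nM to 1 µM. cAMP measured by AlphaScreen. Efficacy taken at 1 µM relative to NECA 1 µM (=100%). Four independent experiments in triplicate.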

[3] = target: T5, Adenosine receptor A2b (Homo sapiens) (UniProt P29275); assay: Agonist activity at human A2B expressed in CHO cells assessed as stimulation of cAMP production at 1 uM by alphascreen assay relative to NECA; format: functional, cell-based; method in brief: as §4
T5 sequence (whole entry): T4 sequence (P29275 whole entry)

Adenosine receptor A1 [4] = target: T1, Adenosine receptor A1; assay: Inverse agonist activity at human A1AR expressed in CHO cells assessed as increase in forskolin-stimulated cAMP production by alphascreen assay; format: functional, cell-based
Method in brief: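 Compounds at 1 nM to 1 µM. cAMP rise measured by AlphaScreen. EC50 from sigmoid fit. Four independent experiments in triplicate.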

[5] = target: T6, Adenosine receptor A1 (Homo sapiens) (UniProt P30542); assay: Inverse agonist activity at human A1AR expressed in CHO cells assessed as increase in forskolin-stimulated cAMP production by alphascreen assay relative to DPCPX; format: functional, cell-based
T6 sequence (whole entry): T1 sequence (P30542 whole entry)
Method in brief: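 Compounds at 1 nM to 1 µM. cAMP rise measured by AlphaScreen. EC50 from sigmoid fit. […] Four independent experiments in triplicate.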

[6] = target: T7, Adenosine receptor A3 (Homo sapiens) (UniProt P0DMS8); assay: Displacement of [125I]ABMECA from human A3R expressed in CHO cell membranes at 1 uM measured after 120 mins by scintillation counting method relative to control; method in brief: as §3
T7 sequence (whole entry): T3 sequence (P0DMS8 whole entry)

Adenosine receptor A2a [7] = target: T2, Adenosine receptor A2a; assay: Displacement of [3H]ZM241385 from human A2AR expressed in CHO cell membranes at 1 uM measured after 60 mins by scintillation counting method relative to control; method in brief: as §2
[8] = target: T5, Adenosine receptor A2b (Homo sapiens); assay: Antagonist activity at human A2BR expressed in CHO cells assessed as inhibition of NECA-stimulated cAMP production at 1 uM by alphascreen assay relative to control; format: functional, cell-based
Method in brief: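 Compounds added at 1 nM to 1 µM final, with percent inhibition read at 1 µM. AlphaScreen cAMP read-out. IC50 by sigmoid non-linear regression. Four independent experiments in triplicate.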

Adenosine receptor A2a [9] = target: T2, Adenosine receptor A2a; assay: Antagonist activity at human A2AR expressed in CHO cells assessed as inhibition of CGS21680-stimulated cAMP production by alphascreen assay; format: functional, cell-based
[10] = target: T6, Adenosine receptor A1 (Homo sapiens); assay: Displacement of [3H]DPCPX from human A1AR expressed in CHO cell membranes at 1 uM measured after 90 mins by scintillation counting method relative to control; method in brief: as §1

T2 sequence (P29274 whole entry): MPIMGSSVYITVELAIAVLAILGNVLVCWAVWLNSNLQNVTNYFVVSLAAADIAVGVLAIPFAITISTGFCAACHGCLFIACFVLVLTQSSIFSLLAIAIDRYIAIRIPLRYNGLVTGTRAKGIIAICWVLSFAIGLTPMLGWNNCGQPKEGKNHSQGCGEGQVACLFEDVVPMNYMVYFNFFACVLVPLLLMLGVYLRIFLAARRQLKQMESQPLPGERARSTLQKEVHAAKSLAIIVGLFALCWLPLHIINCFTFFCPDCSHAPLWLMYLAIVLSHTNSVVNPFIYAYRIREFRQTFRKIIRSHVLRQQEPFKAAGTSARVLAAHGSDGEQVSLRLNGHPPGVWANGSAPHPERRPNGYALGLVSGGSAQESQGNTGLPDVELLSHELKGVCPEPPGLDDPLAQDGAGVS

Compound	Ki (Adenosine receptor A1 [1])	Ki (Adenosine receptor A2a [2])	Ki (Adenosine receptor A3)	EC50 (Adenosine receptor A2b)	Efficacy [3]	EC50 (Adenosine receptor A1 [4])	Emax [5]	inhibition [6]	inhibition (Adenosine receptor A2a [7])	inhibition [8]	IC50 (Adenosine receptor A2a [9])	inhibition [10]	Activity (CHO)
N#Cc1cccc(CSc2nc(N)c(C#N)c(-c3ccco3)c2C#N)c1	1.02 nM	93 nM	668 nM	> 1000 nM	7%	4.82 nM	100%	–	–	–	–	–	inactive
COC(=O)c1cccc(CSc2nc(N)c(C#N)c(-c3ccoc3)c2C#N)c1	2.11 nM	96 nM	–	> 1000 nM	7%	4.35 nM	51%	1%	–	–	–	–	inactive
N#Cc1c(NC2CCCC2)nc(SCCO)c(C#N)c1-c1ccco1	742 nM	–	780 nM	> 1000 nM	1%	–	–	–	8%	–	–	–	inactive
N#Cc1c(N)nc(SCc2cccnc2)c(C#N)c1-c1ccco1	1.42 nM	24 nM	948 nM	> 1000 nM	1%	2.73 nM	47%	–	–	–	83 nM	–	inactive
N#Cc1c(N)nc(NCCO)c(C#N)c1-c1cccnc1	–	–	–	> 1000 nM	1%	–	–	8%	1%	–	–	1%	inactive
N#Cc1c(N)nc(SCCO)c(C#N)c1-c1cccnc1	35 nM	–	–	> 1000 nM	18%	94 nM	75%	22%	7%	–	–	–	inactive
N#Cc1c(N)nc(SCCO)c(C#N)c1-c1ccoc1	19 nM	–	–	852 nM	32%	58 nM	39%	34%	19%	38%	–	–	inactive
N#Cc1c(N)nc(NCCO)c(C#N)c1-c1cccs1	324 nM	–	–	> 1000 nM	1%	–	–	29%	33%	4%	–	–	inactive
CCCn1c(=O)c2[nH]c(C3CCCC3)nc2n(CCC)c1=O	–	–	–	–	1%	–	–	–	–	–	–	–	–
COC(=O)c1cccc(CSc2nc(N)c(C#N)c(-c3cccnc3)c2C#N)c1	1.18 nM	636 nM	–	> 1000 nM	15%	6.26 nM	72%	8%	–	–	–	–	inactive
N#Cc1c(N)nc(SCCO)c(C#N)c1-c1ccsc1	60 nM	–	–	> 1000 nM	8%	142 nM	62%	33%	9%	–	–	–	inactive
COC(=O)c1cccc(CSc2nc(N)c(C#N)c(-c3cccs3)c2C#N)c1	2.72 nM	693 nM	–	982 nM	62%	3.85 nM	56%	15%	–	–	–	–	inactive
N#Cc1c(Nc2ccc(I)cc2)nc(SCCO)c(C#N)c1-c1ccco1	–	–	–	> 1000 nM	1%	–	–	8%	1%	–	–	10%	inactive
N#Cc1c(N)nc(SCCO)c(C#N)c1-c1cccs1	52 nM	–	554 nM	885 nM	69%	107 nM	74%	–	1%	–	–	–	inactive

More lines, main results first:

Ki (Adenosine receptor A1 [1])	Ki (Adenosine receptor A2a [2])	Ki (Adenosine receptor A3)	EC50 (Adenosine receptor A2b)	Efficacy [3]	EC50 (Adenosine receptor A1 [4])	Emax [5]	inhibition [6]	inhibition (Adenosine receptor A2a [7])	inhibition [8]	IC50 (Adenosine receptor A2a [9])	inhibition [10]	Compound	Activity (CHO)
57 nM	–	–	> 1000 nM	7%	128 nM	83%	29%	27%	33%	–	–	N#Cc1c(N)nc(SCCO)c(C#N)c1-c1ccco1	inactive
82 nM	–	–	> 1000 nM	7%	185 nM	24%	11%	1%	–	–	–	COC(=O)c1ccc(CSc2nc(N)c(C#N)c(-c3ccco3)c2C#N)o1	inactive
2.71 nM	108 nM	134 nM	> 1000 nM	9%	3.41 nM	30%	–	–	–	–	–	N#Cc1c(N)nc(SCc2ccccn2)c(C#N)c1-c1ccco1	inactive
93 nM	887 nM	582 nM	> 1000 nM	1%	–	–	–	–	–	–	–	N#CCSc1nc(N)c(C#N)c(-c2ccco2)c1C#N	inactive
40 nM	114 nM	678 nM	> 1000 nM	14%	–	–	–	–	40%	–	–	N#Cc1c(N)nc(SCc2ccncc2)c(C#N)c1-c1ccco1	inactive
–	–	–	> 1000 nM	1%	–	–	17%	18%	6%	–	20%	N#Cc1c(N)nc(NCCO)c(C#N)c1-c1ccco1	inactive
175 nM	–	177 nM	> 1000 nM	17%	–	–	–	21%	–	–	–	N#Cc1c(N)nc(SCC(N)=O)c(C#N)c1-c1ccco1	inactive
108 nM	–	–	> 1000 nM	4%	–	–	25%	17%	–	–	–	COC(=O)CSc1nc(N)c(C#N)c(-c2ccco2)c1C#N	inactive
23 nM	224 nM	–	> 1000 nM	1%	57 nM	29%	26%	–	–	–	–	N#Cc1c(N)nc(SCC(=O)c2ccccc2)c(C#N)c1-c1ccco1	inactive
243 nM	–	211 nM	> 1000 nM	3%	–	–	–	11%	–	–	–	CC(=O)Nc1nc(SCCO)c(C#N)c(-c2ccco2)c1C#N	inactive
86 nM	–	–	> 1000 nM	10%	192 nM	53%	1%	8%	–	–	–	N#Cc1c(N)nc(SCC(=O)OCc2ccccc2)c(C#N)c1-c1ccco1	inactive
632 nM	–	–	> 1000 nM	11%	–	–	3%	25%	–	–	–	N#Cc1c(N)nc(OCCO)c(C#N)c1-c1ccco1	inactive

Reference: ChEMBL document CHEMBL4406810, “Modifications on the Amino-3,5-dicyanopyridine Core To Obtain Multifaceted Adenosine Receptor Ligands with Antineuropathic Activity” (J Med Chem, 2019)
